Experiment [1] is described as follows: inhibitors of TNFa-induced NFkB p65 translocation, primary screen, imaging, HUVEC, MLSMR starter and 10KST1 sets (AID 438;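 active = inhibition above 20% together with a positive visual image hit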;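 note: compound added about 3h40 before a 20 min TNFalpha stimulation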;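 for inhibition: signal is the nuclear over cytoplasmic p65 intensity ratio per well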). The following applies: HUVEC TNFa-induced p65 nuclear translocation; cell count: measured here: nuclei count (cytotoxicity indicator), at 2.08 µM; inhibition: at 2 µM, stronger effect = higher value, 0% TNFa-plus-vehicle, 100% no-TNFa wells.
Experiment [2] is described as follows: reduction of polyQ htt aggregates in cells – imaging, exon1htt(103Q)mCFP cells, high-content imaging, primary screen (AID 483;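 active = visual image review flags a hit and inhibition of aggregation exceeds 20%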;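 note: compound exposure lasted 3 days before fixation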;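 for nuclei count: percent of the per-plate median nuclei count of sample wells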). The following applies: exon1htt(103Q)mCFP cell line, aggregate imaging, at 2 µM; inhibition of aggregation: stronger effect = higher value; nuclei count: measured here: cell count, toxicity.
A short description of experiment [3]: endothelial E-selectin expression blockers – imaging, HUVEC, immunofluorescence, MLSMR starter and 10KST1 sets, primary screen (AID 487;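 active = visually confirmed hit in the image check and inhibition above 20%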;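 for inhibition: signal is fraction of cell area covered by stained E-selectin grains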;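 for nuclei count: 100% = median nuclei count of all wells on the same plate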). The note with it: HUVEC TNFalpha-induced E-selectin immunofluorescence imaging, at 2 µM; inhibition: stronger effect = higher value; nuclei count: measured here: cell number, toxicity.
Experiment [4] deals with Voltage-gated potassium channel subunit beta-2 (Rattus norvegicus) (UniProt P62483). The experiment in a line: inhibitors of rat Kvbeta2 reductase activity – biochemical, NADPH fluorescence, primary screen (AID 622;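 active = fluorescence slope higher than the sample average by over 3 SD, cut at about -0.22 in these data, passing the limit was not always enough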;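 note: slope of raw intensity against log time taken from 70 to 1610 s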). The note with it: recombinant KvBeta, 4-cyanobenzaldehyde reduction, at 10 µM, stronger effect = higher value.
Sequence of Voltage-gated potassium channel subunit beta-2 (Rattus norvegicus) (P62483 whole entry, looked up): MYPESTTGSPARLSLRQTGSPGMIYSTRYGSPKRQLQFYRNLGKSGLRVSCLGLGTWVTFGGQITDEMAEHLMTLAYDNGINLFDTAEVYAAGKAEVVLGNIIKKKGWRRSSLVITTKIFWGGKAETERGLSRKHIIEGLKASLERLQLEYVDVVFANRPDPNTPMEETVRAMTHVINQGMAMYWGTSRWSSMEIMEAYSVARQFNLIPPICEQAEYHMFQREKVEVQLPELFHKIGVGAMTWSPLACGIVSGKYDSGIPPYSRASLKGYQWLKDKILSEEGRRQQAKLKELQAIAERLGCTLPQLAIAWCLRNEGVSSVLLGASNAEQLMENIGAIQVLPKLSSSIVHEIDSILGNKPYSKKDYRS
For experiment [5] the target is unchanged. In words: enhancers of rat Kvbeta2 NADPH turnover – biochemical, NADPH fluorescence, primary screen (AID 623;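 active = NADPH fluorescence slope more negative than the mean of all samples by about 3 SD, 99.7% confidence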;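 note: fluorescence intensity change per second fitted from 20 to 320 s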). The note with it: Recombinant KvBeta, NADPH fluorescence decrease slope, 10 min; at 10 µM; stronger effect = lower value.
Experiment [6] concerns the target Muscarinic acetylcholine receptor M4 (Homo sapiens) (UniProt P08173). The experiment in a line: M4-linked GIRK flux change, two-sided – cell-based, HEK293 M4/GIRK, thallium flux, BTC-AM, M4 allosteric agonist project, primary screen (AID 625;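 active = fluorescence slope after compound addition differing from the mean of all tested samples at 99.7% confidence, mostly higher but some lower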;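 note: thallium influx through GIRK channels coupled to M4 in HEK293 cells with BTC-AM dye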). The note with it: at 10 µM, actives lie on both sides. In outline: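 assay system = HEK293 cells with M4 receptor and GIRK channels | medium = pH 7.3 thallium assay buffer | doses = 10 µM final, single point | timing = cells overnight at 37 °C, BTC-AM loading 1 h, reads 2 min total | signal = BTC-AM fluorescence, 1 Hz kinetic reads | read-out = post-addition slope, 15–24 s, of baseline-normalized fluorescence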

The nature of experiment [7]: blockers of RIG-like receptor reporter activation – cell-based, Sendai virus stimulus, luciferase, 10K MLSCN set, TLR/RLR signaling modifier project, primary screen (AID 602276).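 Note: firefly luciferase from ISG56 promoter only with Renilla not read in this screen; 0% = Sendai virus plus DMSO and 100% = medium plus DMSO without virus.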 The note with it: HEK293 RL24 IRF3 luciferase reporter, at 10 µM, stronger effect = higher value.
Experiment [8] can be described thus: TLR3 IRF3 reporter activation blockers – cell-based, poly I:C stimulus, luciferase, 10K MLSCN set, primary screen (AID 602277;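 active = inhibition of the reporter signal at or above 50%; inactive = inhibition below 50%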). The following applies: HEK293-TLR3 RL24 IRF3 luciferase reporter, at 10 µM, stronger effect = higher value.
Experiment [9] concerns the target Alpha-2C adrenergic receptor (Homo sapiens) (UniProt P18825). In words: compounds altering alpha2C-coupled GIRK flux – cell-based, HEK293 alpha2C/GIRK1/2, thallium flux, primary screen (AID 624;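 active = fluorescence slope after compound addition differing from the mean of all screened samples at 99.7% confidence, in either direction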;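 note: slope of fluorescence ratio to pre-addition baseline per second over 15 to 24 s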). The following applies: thallium flux BTC fluorescence, at 10 µM, actives lie on both sides.

The term inhibition denotes the change of the read-out against control, counted positive when it falls.

Active and inactive are the calls of the source.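 Rule for the calls, unless noted: active = inhibition at or above 50% at 10 µM; inactive = inhibition below 50%.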

Sequence of Muscarinic acetylcholine receptor M4 (Homo sapiens) (P08173 whole entry, looked up): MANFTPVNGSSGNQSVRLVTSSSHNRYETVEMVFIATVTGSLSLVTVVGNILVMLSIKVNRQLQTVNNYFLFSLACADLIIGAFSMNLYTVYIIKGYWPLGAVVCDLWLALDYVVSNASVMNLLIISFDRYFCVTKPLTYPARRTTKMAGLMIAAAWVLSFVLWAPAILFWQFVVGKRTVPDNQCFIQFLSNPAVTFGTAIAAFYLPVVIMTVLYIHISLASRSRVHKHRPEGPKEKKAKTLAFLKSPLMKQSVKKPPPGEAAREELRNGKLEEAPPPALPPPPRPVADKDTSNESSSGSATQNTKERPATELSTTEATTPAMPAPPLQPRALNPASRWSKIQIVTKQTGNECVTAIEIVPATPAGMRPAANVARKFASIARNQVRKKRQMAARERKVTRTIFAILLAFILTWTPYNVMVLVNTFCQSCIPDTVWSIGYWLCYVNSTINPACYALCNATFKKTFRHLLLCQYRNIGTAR
Sequence of Alpha-2C adrenergic receptor (Homo sapiens) (P18825 whole entry, looked up): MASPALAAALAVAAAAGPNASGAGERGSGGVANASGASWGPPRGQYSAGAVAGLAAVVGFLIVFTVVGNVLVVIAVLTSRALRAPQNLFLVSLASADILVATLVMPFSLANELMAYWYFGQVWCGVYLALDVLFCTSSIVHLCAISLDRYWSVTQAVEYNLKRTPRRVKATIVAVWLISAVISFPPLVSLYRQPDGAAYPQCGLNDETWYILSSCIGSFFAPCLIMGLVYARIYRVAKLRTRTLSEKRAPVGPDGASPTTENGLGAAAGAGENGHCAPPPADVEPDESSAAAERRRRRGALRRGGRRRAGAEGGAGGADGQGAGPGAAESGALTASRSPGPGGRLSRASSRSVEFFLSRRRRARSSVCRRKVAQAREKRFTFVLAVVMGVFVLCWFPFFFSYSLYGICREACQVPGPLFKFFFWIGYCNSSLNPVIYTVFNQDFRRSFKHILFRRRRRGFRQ

As to `Cc1nc(NC(=O)C2CC3CCCC(C2)C3=O)sc1C` (stereo not drawn), the cell count in [1] is 411. Further, the inhibition in experiment [1] is 4.4% (inactive); in [3], -36.5% (inactive); in experiment [7], -54.4% (inactive); in experiment [8], -87.2% (inactive). Moreover, the inhibition of aggregation in [2] is -32.5% (inactive). In addition, the nuclei count in experiment [2] was determined as 110%; in experiment [3], 106%. In addition, the fluorescence slope in experiment [4] is -0.581 (inactive); in experiment [6], 0.00306 (inactive). Moreover, the NADPH fluorescence slope in experiment [5] was -4.4e-05 (inactive).
On to `Cc1cc(C)n2nc(S(=O)(=O)N(C)Cc3ccccc3)nc2n1`, for which the cell count in experiment [1] is 560. Also, the inhibition in [1] is -10.1% (inactive); in experiment [3], -35.3% (inactive); in [7] it was -4.55% (inactive); in experiment [8], 8.01% (inactive). For the same molecule, the inhibition of aggregation in [2] was -1.6% (inactive). The values for the nuclei count in experiment [2] and in [3] were 110% and 116%, respectively. Also, the fluorescence slope in [4] was -0.313 (inactive); in experiment [6], 0.00664 (inactive). Besides, the NADPH fluorescence slope in [5] was -3.3e-05 (inactive).
`COc1cccc(N2CCN(CC(=O)NCc3cccs3)CC2)c1`: the cell count in experiment [1] came out at 702. Further, the inhibition in experiment [1] is -27.6% (inactive); in experiment [3] it was 24.5% (inactive); in experiment [7], 21.2% (inactive); in [8], -6.45% (inactive). Besides, the inhibition of aggregation in experiment [2] was 20.4% (inactive). The nuclei count amounted to 100% in [2] and 99.5% in [3]. In addition, the fluorescence slope is -0.318 (inactive) in experiment [4] and 0.00733 (inactive) in experiment [6]. For the same molecule, in experiment [5], the NADPH fluorescence slope is -1.7e-05 (inactive).
On to `CCOc1ccc(Cl)cc1S(=O)(=O)N1CCCC1`, for which, in experiment [1], the cell count stood at 208. Further, the inhibition in experiment [1] was 1.4% (inactive); in [3] it was -46.5% (inactive); in experiment [7] it was 17% (inactive); in experiment [8], 15.8% (inactive). In experiment [2], the inhibition of aggregation was 0.2% (inactive). The figures for the nuclei count in experiment [2] and in experiment [3] were 101% and 122%, respectively. In addition, the results for the fluorescence slope in experiment [4] and in [6] were -0.453 (inactive) and 0.00537 (inactive), respectively. The NADPH fluorescence slope in experiment [5] is 2.4e-05 (inactive).
`CCOC(=O)c1ccc(NC(=O)CSc2ncccn2)cc1`: the cell count in [1] turned out to be 366. In addition, the inhibition in experiment [1] is 10.7% (inactive); in experiment [3], -62.8% (inactive); in experiment [7], -20.7% (inactive); in [8], -63.9% (inactive). Also, the inhibition of aggregation in experiment [2] was -25% (inactive). Also, the results for the nuclei count in [2] and in experiment [3] were 101% and 100%, respectively. Moreover, the fluorescence slope in experiment [4] was -0.532 (inactive); in experiment [6], 0.0039 (inactive). Besides, in [5], the NADPH fluorescence slope was -0.000128 (inactive).
For the molecule `Cc1cccn2c(=O)c3cc(C#N)c(=NC(=O)c4cccnc4)n(CC4CCCO4)c3nc12` (stereo not drawn), in experiment [1], the cell count was 852. Further, the inhibition in [1] was -2.8% (inactive); in experiment [3], -74.7% (inactive); in experiment [7], -14.2% (inactive); in experiment [8], -0.613% (inactive). The inhibition of aggregation in [2] was -7.5% (inactive). In addition, the values for the nuclei count in experiment [2] and in [3] were 105% and 107%, respectively. Further, the figures for the fluorescence slope in [4] and in experiment [6] were -0.0377 (active) and 0.0039 (inactive), respectively. Moreover, the NADPH fluorescence slope in experiment [5] is -8.2e-07 (inactive).
Regarding `Cc1onc(-c2ccccc2)c1C(N)=O`, the cell count in experiment [1] was determined as 506. Moreover, the inhibition is -11.2% (inactive) in experiment [1], -158% (inactive) in experiment [3], 16% (inactive) in experiment [7] and 16.2% (inactive) in experiment [8]. Further, the inhibition of aggregation in experiment [2] is -1.6% (inactive). The nuclei count in [2] worked out at 98.5%; in experiment [3], 159%. Also, the fluorescence slope was -0.563 (inactive) in experiment [4] and 0.00641 (inactive) in experiment [6]. In addition, the NADPH fluorescence slope in [5] was -6.3e-05 (inactive).
As for `CCCCN(CC)S(=O)(=O)c1ccc2c(c1)CCCN2C(C)=O`, in [1], the cell count was 490. The inhibition in [1] is 2.9% (inactive); in experiment [3] it was -88.5% (inactive); in [7], 0.955% (inactive); in experiment [8], 6.93% (inactive). Also, the inhibition of aggregation in [2] was 17.1% (inactive). For the same molecule, the nuclei count came to 111% in experiment [2] and 103% in experiment [3]. Further, the fluorescence slope in [4] was -0.545 (inactive); in experiment [6], 0.0053 (inactive). Also, the NADPH fluorescence slope in experiment [5] is -2.8e-05 (inactive).
On to `COc1ccc(C(=O)N2CCOCC2)cc1Br`, for which the cell count in [1] was determined as 406. The inhibition was -7.6% (inactive) in experiment [1], -24.6% (inactive) in [3], -0.192% (inactive) in experiment [7] and -3.39% (inactive) in [8]. The inhibition of aggregation in experiment [2] was 5.4% (inactive). For the same molecule, the nuclei count in [2] turned out to be 90.8%; in [3] it was 108%. The figures for the fluorescence slope in [4] and in experiment [6] were -0.49 (inactive) and 0.0055 (inactive), respectively. The NADPH fluorescence slope in experiment [5] is 3.2e-05 (inactive).
With `Cc1cc2cc(CNC(=O)c3ccc4c(c3)OCO4)ccc2[nH]1`, the cell count in experiment [1] came out at 442. Moreover, the values for the inhibition in experiment [1], in experiment [7] and in [8] were 2.9% (inactive), -10.5% (inactive) and -25.2% (inactive), respectively. In [2], the inhibition of aggregation was 0.1% (inactive). Also, the nuclei count was found to be 106% in [2] and 150% in experiment [3]. Moreover, the fluorescence slope in experiment [4] is -0.503 (inactive). Further, the NADPH fluorescence slope in experiment [5] is -1.1e-05 (inactive). Further, the slope in [9] was 0.00502 (inactive).
For `O=C(CS(=O)(=O)c1cn(Cc2ccc(F)cc2)c2ccccc12)N1CCCCC1`, the cell count in [1] was 474. The inhibition was -0.2% (inactive) in [1], 16.9% (inactive) in [3], 3.28% (inactive) in [7] and 11.2% (inactive) in experiment [8]. The inhibition of aggregation in experiment [2] was -5% (inactive). Moreover, the nuclei count in experiment [2] amounted to 116%; in experiment [3], 110%. Besides, the results for the fluorescence slope in experiment [4] and in experiment [6] were -0.303 (inactive) and 0.00645 (inactive), respectively. Moreover, in experiment [5], the NADPH fluorescence slope is -6.4e-05 (inactive).
Turning to `COc1ccc2c(C(F)(F)F)cc(=O)oc2c1C`, the cell count in experiment [1] was 701. In addition, the inhibition is -1.8% (inactive) in experiment [1], -97% (inactive) in [3], 17% (inactive) in experiment [7] and 11.3% (inactive) in experiment [8]. Besides, the inhibition of aggregation in [2] is 0.8% (inactive). Further, the nuclei count in [2] was 99.9%; in experiment [3] it was 111%. Besides, the fluorescence slope in experiment [4] was -0.428 (inactive); in experiment [6], 0.00456 (inactive). Besides, the NADPH fluorescence slope in experiment [5] was 1.9e-05 (inactive).
In the case of `c1ccc(-c2noc(C34CC5CC(CC(C5)C3)C4)n2)nc1`, the cell count in [1] was 362. The inhibition in experiment [1] was 10.2% (inactive); in experiment [3], -53.7% (inactive); in [7], -32.9% (inactive); in experiment [8], -64.6% (inactive). Further, the inhibition of aggregation in experiment [2] was 17.1% (inactive). Also, the nuclei count was 98.3% in [2] and 102% in experiment [3]. Further, the fluorescence slope was -0.554 (inactive) in experiment [4] and 0.00439 (inactive) in experiment [6]. Further, the NADPH fluorescence slope in experiment [5] was -0.00016 (inactive).
For `CSc1cccc(NC(=O)C2CCCN2S(=O)(=O)c2ccc3c(c2)CCC(=O)N3)c1` (stereo not drawn), the cell count in experiment [1] is 571. Moreover, the inhibition in [1] is -6.9% (inactive); in experiment [3], -72.3% (inactive); in experiment [7], 4.83% (inactive); in experiment [8], 8.19% (inactive). In addition, the inhibition of aggregation in experiment [2] was -43.4% (inactive). Also, the values for the nuclei count in experiment [2] and in experiment [3] were 99.9% and 108%, respectively. For the same molecule, the results for the fluorescence slope in [4] and in experiment [6] were -0.456 (inactive) and 0.00486 (inactive), respectively. Further, the NADPH fluorescence slope in experiment [5] is 4.1e-06 (inactive).

(Values after PubChem BioAssay.)
